Activity calls are given as the source filed them. The rule behind the calls is not given here.
Legend:
DU-145 = assay: Growth inhibition of human DU145 cells after 24 hrs by MTT assay; assay type: functional; conditions: DU-145, 24 h
OVCAR-3 = assay: Growth inhibition of human OVCAR-3 cells after 24 hrs by MTT assay; assay type: functional; conditions: OVCAR-3, 24 h
MCF7 [1] = assay: Cell cycle arrest in human MCF7 cells assessed as accumulation at G2/M phase at 4 uM after 24 hrs using propidium iodide staining by flow cytometry; assay type: functional
Procedure, shortened: (§1)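 MCF-7 cells were grown in DMEM with 10% fetal calf serum, penicillin and streptomycin, at 37 °C in 5% CO2. They were treated for 24 h at 2 and 4 µM, with DMSO-treated cells as controls. Cells were trypsinised, fixed in ice-cold 70% ethanol at 4 °C for 30 min, and RNaseA-treated at 37 °C for 30 min. Phases were read by flow cytometry.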

UO-31 = assay: Growth inhibition of human UO31 cells after 24 hrs by MTT assay; assay type: functional; conditions: UO-31, 24 h
786-0 = assay: Growth inhibition of human 786-0 cells after 24 hrs by MTT assay; assay type: functional; conditions: 786-0, 24 h
MCF7 [2] = assay: Increase of cytosolic cytochrome c level in human MCF7 cells at 4 uM after 24 hrs by Western blot analysis; assay type: functional, cell-based
Procedure, shortened: (§2)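 MCF-7 cells were grown in DMEM with 10% FCS and penicillin/streptomycin at 37 °C in 5% CO2, then treated for 24 h. Cells were lysed in ice-cold RIPA buffer with protease inhibitors and NaF. Protein was measured by Bradford assay, and 30 µg per lane was run on 12% SDS-PAGE and transferred to PVDF. Antibody steps: primary at 4 °C overnight, HRP secondary 1:2000, chemiluminescent detection.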

NCI-H460 = assay: Growth inhibition of human NCI-H460 cells after 24 hrs by MTT assay; assay type: functional; conditions: NCI-H460, 24 h
ACHN = assay: Growth inhibition of human ACHN cells after 24 hrs by MTT assay; assay type: functional
MCF7 [3] = assay: Induction of apoptosis in human MCF7 cells assessed as increase of caspase 9 activation at 4 uM after 1 hr by fluorimetry based assay; assay type: functional, cell-based
BT-549 = assay: Growth inhibition of human BT549 cells after 24 hrs by MTT assay; assay type: functional; conditions: BT-549, 24 h
SK-MEL-2 = assay: Growth inhibition of human SK-MEL-2 cells after 24 hrs by MTT assay; assay type: functional; conditions: SK-MEL-2, 24 h
NCI-H522 = assay: Growth inhibition of human NCI-H522 cells after 24 hrs by MTT assay; assay type: functional; conditions: NCI-H522, 24 h
HCT-116 = assay: Growth inhibition of human HCT116 cells after 24 hrs by MTT assay; assay type: functional; conditions: HCT-116, 24 h
HL-60(TB) = assay: Growth inhibition of human HL-60(TB) cells after 24 hrs by MTT assay; assay type: functional; conditions: HL-60, 24 h
M14 = assay: Growth inhibition of human M14 cells after 24 hrs by MTT assay; assay type: functional; conditions: M14, 24 h
NCI/ADR-RES = assay: Growth inhibition of human NCI/ADR-RES cells after 24 hrs by MTT assay; assay type: functional
MCF7 [4] = assay: Cell cycle arrest in human MCF7 cells assessed as accumulation at S phase at 4 uM after 24 hrs using propidium iodide staining by flow cytometry; assay type: functional; procedure, shortened: as §1
MCF7 [5] = assay: Increase of PARP cleavage in human MCF7 cells at 4 uM after 24 hrs by Western blot analysis; assay type: functional, cell-based; procedure, shortened: as §2
MCF7 [6] = assay: Cell cycle arrest in human MCF7 cells assessed as accumulation at G1 phase at 2 uM after 24 hrs using propidium iodide staining by flow cytometry; assay type: functional; procedure, shortened: as §1
KM12 = assay: Growth inhibition of human KM12 cells after 24 hrs by MTT assay; assay type: functional; conditions: KM12, 24 h
HOP-92 = assay: Growth inhibition of human HOP92 cells after 24 hrs by MTT assay; assay type: functional; conditions: HOP-92, 24 h
MCF7 [7] = assay: Cell cycle arrest in human MCF7 cells assessed as accumulation at G0 phase at 2 uM after 24 hrs using propidium iodide staining by flow cytometry; assay type: functional; procedure, shortened: as §1
NCI-H23 = assay: Growth inhibition of human NCI-H23 cells after 24 hrs by MTT assay; assay type: functional; conditions: NCI-H23, 24 h
SR = assay: Growth inhibition of human SR cells after 24 hrs by MTT assay; assay type: functional
SK-MEL-28 = assay: Growth inhibition of human SK-MEL-28 cells after 24 hrs by MTT assay; assay type: functional; conditions: SK-MEL-28, 24 h
HCC 2998 = assay: Growth inhibition of human HCC2998 cells after 24 hrs by MTT assay; assay type: functional; conditions: HCC 2998, 24 h
MCF7 [8] = assay: Cell cycle arrest in human MCF7 cells assessed as accumulation at G0 phase after 24 hrs using propidium iodide staining by flow cytometry; assay type: functional, cell-based; procedure, shortened: as §1
UACC-257 = assay: Growth inhibition of human UACC257 cells after 24 hrs by MTT assay; assay type: functional; conditions: UACC-257, 24 h
SNB-75 = assay: Growth inhibition of human SNB75 cells after 24 hrs by MTT assay; assay type: functional; conditions: SNB-75, 24 h
MCF7 [9] = assay: Increase of PARP cleavage in human MCF7 cells at 2 uM after 24 hrs by Western blot analysis; assay type: functional, cell-based; procedure, shortened: as §2
TK-10 = assay: Growth inhibition of human TK10 cells after 24 hrs by MTT assay; assay type: functional; conditions: TK-10, 24 h
OVCAR-8 = assay: Growth inhibition of human OVCAR8 cells after 24 hrs by MTT assay; assay type: functional; conditions: OVCAR-8, 24 h
SF-268 = assay: Growth inhibition of human SF268 cells after 24 hrs by MTT assay; assay type: functional; conditions: SF-268, 24 h
SNB-19 = assay: Growth inhibition of human SNB19 cells after 24 hrs by MTT assay; assay type: functional; conditions: SNB-19, 24 h
IGROV-1 = assay: Growth inhibition of human IGROV1 cells after 24 hrs by MTT assay; assay type: functional; conditions: IGROV-1, 24 h
CCRF-CEM = assay: Growth inhibition of human CCRF-CEM cells after 24 hrs by MTT assay; assay type: functional
RXF 393 = assay: Growth inhibition of human RXF393 cells after 24 hrs by MTT assay; assay type: functional; conditions: RXF 393, 24 h
OVCAR-4 = assay: Growth inhibition of human OVCAR4 cells after 24 hrs by MTT assay; assay type: functional; conditions: OVCAR-4, 24 h
SF-539 = assay: Growth inhibition of human SF539 cells after 24 hrs by MTT assay; assay type: functional; conditions: SF-539, 24 h
SN12C = assay: Growth inhibition of human SN12C cells after 24 hrs by MTT assay; assay type: functional
MCF7 [10] = assay: Increase of cytosolic cytochrome c level in human MCF7 cells at 2 uM after 24 hrs by Western blot analysis; assay type: functional, cell-based; procedure, shortened: as §2
MCF7 [11] = assay: Cell cycle arrest in human MCF7 cells assessed as accumulation at G0 phase at 4 uM after 24 hrs using propidium iodide staining by flow cytometry; assay type: functional; procedure, shortened: as §1
OVCAR-5 = assay: Growth inhibition of human OVCAR5 cells after 24 hrs by MTT assay; assay type: functional; conditions: OVCAR-5, 24 h
NCI-H322M = assay: Growth inhibition of human NCI-H322M cells after 24 hrs by MTT assay; assay type: functional

COc1cc2c(cc1OCCCOc1ccc(-c3cc4ccccc4c4ccccc34)cc1)N=C[C@@H]1CCCN1C2=O
GI50 (DU-145): 400 nM | GI50 (OVCAR-3): 250 nM | Activity (MCF7 [1]): 3.94% | GI50 (UO-31): 160 nM | GI50 (786-0): 700 nM | Activity (MCF7 [2]): Active | GI50 (NCI-H460): 1040 nM | GI50 (ACHN): 1260 nM | Activity (MCF7 [3]): Active | GI50 (BT-549): 270 nM | GI50 (SK-MEL-2): 40 nM | GI50 (NCI-H522): 120 nM | GI50 (HCT-116): 250 nM | GI50 (HL-60(TB)): 170 nM | GI50 (M14): 570 nM | GI50 (NCI/ADR-RES): 1670 nM | Activity (MCF7 [4]): 13.05% | Activity (MCF7 [5]): Active | Activity (MCF7 [6]): 68.99% | GI50 (KM12): 780 nM | GI50 (HOP-92): 360 nM | Activity (MCF7 [7]): 4.47% | GI50 (NCI-H23): 1410 nM | GI50 (SR): 220 nM | GI50 (SK-MEL-28): 1260 nM | GI50 (HCC 2998): 1210 nM | Activity (MCF7 [8]): Dose-dependent effect | GI50 (UACC-257): 1360 nM | GI50 (SNB-75): 210 nM | Activity (MCF7 [9]): Active | GI50 (TK-10): 600 nM | GI50 (OVCAR-8): 420 nM | GI50 (SF-268): 860 nM | GI50 (SNB-19): 1160 nM | GI50 (IGROV-1): 120 nM | GI50 (CCRF-CEM): 130 nM | GI50 (RXF 393): 240 nM | GI50 (OVCAR-4): 580 nM | GI50 (SF-539): 1760 nM | GI50 (SN12C): 510 nM | Activity (MCF7 [10]): Active | Activity (MCF7 [11]): 8.35% | GI50 (OVCAR-5): 1200 nM | GI50 (NCI-H322M): 1590 nM

Source: ChEMBL document CHEMBL1165860, “Synthesis and potential cytotoxic activity of new phenanthrylphenol-pyrrolobenzodiazepines” (2010)
